For the first assay, the target named is T1, UniProt L7MU75.
T1 sequence (whole entry): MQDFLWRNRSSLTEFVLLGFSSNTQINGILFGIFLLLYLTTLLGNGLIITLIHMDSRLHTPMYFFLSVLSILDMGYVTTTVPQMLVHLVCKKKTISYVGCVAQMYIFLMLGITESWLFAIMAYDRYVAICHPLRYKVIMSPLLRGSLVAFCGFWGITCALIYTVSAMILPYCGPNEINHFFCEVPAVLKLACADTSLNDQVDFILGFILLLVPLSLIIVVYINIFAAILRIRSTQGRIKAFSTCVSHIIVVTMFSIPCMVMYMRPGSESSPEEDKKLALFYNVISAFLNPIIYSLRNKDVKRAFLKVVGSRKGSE
To be noted: stereoisomer not certain. In a few lines: (§1)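 Assay methods differ from source to source, frequently being transient luciferase assays in mammalian cell lines. For each receptor–molecule pair, the label responsive (active) applies when the original authors judged the measured signal statistically different from baseline, and non-responsive (inactive) applies otherwise.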
`CCCC(=O)OC`: the “odorant receptor agonist call” value is “inactive”.
Regarding `CCCCCC(C)(C)O`, the “odorant receptor agonist call” value was “inactive”.
On the same count and under the same terms, in the case of `CC(C)=CC1CC(C)CCO1` (stereo not drawn) it was “inactive”; in that of `OCc1ccccc1`, “inactive”.
`CCC=CCCC=CC=O`: the “odorant receptor agonist call” value was “inactive”.
Take `CCc1nccnc1CC`: the “odorant receptor agonist call” value is “inactive”.
In the case of `CCC(=O)OC(C)(C)C`, the “odorant receptor agonist call” value is “inactive”.
`CC(O)c1ccccc1` (stereo not drawn): the “odorant receptor agonist call” value was “inactive”.
Still for that read-out and setting: in the case of `O=c1ccc2ccccc2o1` it was “active”; in that of `CC1=CCC2CC1C2(C)C` (stereo not drawn), “inactive”.
In the case of `CCc1ncc(C)nc1CC`, the “odorant receptor agonist call” value is “inactive”.
Same read-out and setting: in the case of `CCOC(=O)C(C)CC` (stereo not drawn) it was “inactive”; in that of `CC(C)C12CCC(C)(CC1)O2`, “inactive”.
Still for that read-out and setting: the result for `COc1cnccn1` reads “inactive”; that for `CC(C)CN`, “inactive”; that for `CC(C)=CCCC(C)CC=O` (stereo not drawn), “inactive”.
On the same count and under the same terms, the result for `CCOc1ccccc1` reads “inactive”; that for `CCC(C)c1nccnc1OC` (stereo not drawn), “inactive”.
In the case of `CCCCOC`, the “odorant receptor agonist call” value is “inactive”.
In the case of `CC(C)=CCCC(C)=CCOC(=O)C(C)C`, the “odorant receptor agonist call” value was “inactive”.
The same measure, in the same setting: in the case of `CC(C)CS` it was “inactive”.
Regarding `CCCC(=O)OCC`, the “odorant receptor agonist call” value was “inactive”.
`C=CCCCCCC`: the “odorant receptor agonist call” value was “inactive”.
The same measure, in the same setting: in the case of `CCC=O` it was “inactive”.
The same measure, in the same setting: in the case of `O=C(O)CCCCCBr` it was “inactive”; in that of `COc1nccnc1C(C)C`, “inactive”.
Same read-out and setting: the result for `Cc1nccnc1C` reads “inactive”; that for `CCCCOC(=O)CCC`, “inactive”; that for `c1ccc2ncccc2c1`, “active”.
For `CNc1ccccc1C(=O)OC`, the “odorant receptor agonist call” value is “inactive”.
Consider `CCCOC(=O)CCC`, for which the “odorant receptor agonist call” value was “inactive”.
For the compound `O=C(Cl)CCCCCCCC(=O)Cl`, the “odorant receptor agonist call” value was “inactive”.
Still for that read-out and setting: the result for `CCC(=O)OC` reads “inactive”.

For a further assay, the target named is T2, UniProt L7N0P5.
T2 sequence (whole entry): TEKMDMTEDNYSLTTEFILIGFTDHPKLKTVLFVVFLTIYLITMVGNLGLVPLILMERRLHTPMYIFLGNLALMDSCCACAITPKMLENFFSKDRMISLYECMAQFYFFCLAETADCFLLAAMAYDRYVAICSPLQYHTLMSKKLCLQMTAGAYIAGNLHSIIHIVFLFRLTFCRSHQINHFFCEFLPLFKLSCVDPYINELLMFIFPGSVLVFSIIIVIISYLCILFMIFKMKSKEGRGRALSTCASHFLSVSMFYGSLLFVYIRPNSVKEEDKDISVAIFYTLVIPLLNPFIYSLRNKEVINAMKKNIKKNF
To be noted: stereoisomer not certain. In a few lines:
as §1
Take `CCc1nccnc1CC`: the “odorant receptor agonist call” value is “active”.
For the compound `CCc1ncc(C)nc1CC`, the “odorant receptor agonist call” value was “active”.
Same read-out and setting: the result for `COc1cnccn1` reads “active”; that for `CCC(C)c1nccnc1OC` (stereo not drawn), “active”; that for `COc1nccnc1C(C)C`, “active”.
On to `Cc1nccnc1C`, for which the “odorant receptor agonist call” value is “active”.

Another assay concerns the target T3, UniProt L7N210.
T3 sequence (whole entry): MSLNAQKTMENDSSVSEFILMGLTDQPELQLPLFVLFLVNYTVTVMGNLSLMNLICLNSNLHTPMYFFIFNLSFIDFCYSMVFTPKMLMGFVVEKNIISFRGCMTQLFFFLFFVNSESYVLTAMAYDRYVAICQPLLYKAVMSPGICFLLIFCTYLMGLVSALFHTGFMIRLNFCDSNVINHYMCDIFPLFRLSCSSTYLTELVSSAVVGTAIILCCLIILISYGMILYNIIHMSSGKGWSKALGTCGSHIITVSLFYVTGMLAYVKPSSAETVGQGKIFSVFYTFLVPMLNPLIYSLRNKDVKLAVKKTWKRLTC
To be noted: stereoisomer not certain. In a few lines:
as §1
`CCC=CCCC=CC=O`: the “odorant receptor agonist call” value is “inactive”.
On the same count and under the same terms, the result for `CCc1nccnc1CC` reads “inactive”; that for `O=c1ccc2ccccc2o1`, “active”.
As for `CCc1ncc(C)nc1CC`, the “odorant receptor agonist call” value was “inactive”.
Same read-out and setting: in the case of `CCOC(=O)C(C)CC` (stereo not drawn) it was “inactive”; in that of `COc1cnccn1`, “inactive”; in that of `CCC(C)c1nccnc1OC` (stereo not drawn), “inactive”.
Take `CC(C)=CCCC(C)=CCOC(=O)C(C)C`: the “odorant receptor agonist call” value is “inactive”.
The same measure, in the same setting: the result for `CC(C)CS` reads “inactive”.
The same measure, in the same setting: in the case of `O=C(O)CCCCCBr` it was “inactive”.
As to `COc1nccnc1C(C)C`, the “odorant receptor agonist call” value is “inactive”.
For the compound `c1ccc2ncccc2c1`, the “odorant receptor agonist call” value was “active”.
The same measure, in the same setting: the result for `CNc1ccccc1C(=O)OC` reads “active”.

The target in another assay is T4, UniProt Q3KPB0.
T4 sequence (whole entry): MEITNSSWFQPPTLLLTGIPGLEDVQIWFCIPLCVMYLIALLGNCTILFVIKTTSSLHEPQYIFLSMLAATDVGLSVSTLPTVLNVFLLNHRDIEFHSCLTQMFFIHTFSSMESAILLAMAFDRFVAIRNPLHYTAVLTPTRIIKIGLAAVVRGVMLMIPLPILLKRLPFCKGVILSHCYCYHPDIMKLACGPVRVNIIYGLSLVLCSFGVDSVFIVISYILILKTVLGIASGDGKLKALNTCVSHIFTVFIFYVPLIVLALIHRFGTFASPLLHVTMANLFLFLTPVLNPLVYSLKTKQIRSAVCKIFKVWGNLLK
To be noted: stereoisomer not certain. In a few lines: as §1
As for `CCC=CCCC=CC=O`, the “odorant receptor agonist call” value was “inactive”.
Take `CCc1nccnc1CC`: the “odorant receptor agonist call” value is “inactive”.
The same measure, in the same setting: the result for `CCc1ncc(C)nc1CC` reads “inactive”; that for `CCOC(=O)C(C)CC` (stereo not drawn), “inactive”.
On the same count and under the same terms, in the case of `COc1cnccn1` it was “inactive”; in that of `CCC(C)c1nccnc1OC` (stereo not drawn), “inactive”.
Take `CC(C)=CCCC(C)=CCOC(=O)C(C)C`: the “odorant receptor agonist call” value is “inactive”.
Same read-out and setting: the result for `CC(C)CS` reads “inactive”; that for `O=C(O)CCCCCBr`, “inactive”.
Same read-out and setting: in the case of `COc1nccnc1C(C)C` it was “inactive”; in that of `c1ccc2ncccc2c1`, “inactive”.
With `CNc1ccccc1C(=O)OC`, the “odorant receptor agonist call” value was “inactive”.

The next assay deals with T5, UniProt Q3U0P3.
T5 sequence (whole entry): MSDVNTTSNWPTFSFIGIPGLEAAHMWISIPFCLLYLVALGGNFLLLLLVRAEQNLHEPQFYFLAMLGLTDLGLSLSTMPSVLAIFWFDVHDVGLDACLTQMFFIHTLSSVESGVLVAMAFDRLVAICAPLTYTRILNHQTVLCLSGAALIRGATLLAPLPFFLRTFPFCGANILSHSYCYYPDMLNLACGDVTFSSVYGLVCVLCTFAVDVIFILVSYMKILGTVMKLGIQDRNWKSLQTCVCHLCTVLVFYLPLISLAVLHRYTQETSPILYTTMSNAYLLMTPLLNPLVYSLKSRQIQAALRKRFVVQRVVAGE
To be noted: stereoisomer not certain. In a few lines:
as §1
With `CCC=CCCC=CC=O`, the “odorant receptor agonist call” value was “inactive”.
Regarding `CCc1nccnc1CC`, the “odorant receptor agonist call” value is “inactive”.
Same read-out and setting: in the case of `CCc1ncc(C)nc1CC` it was “inactive”.
Same read-out and setting: the result for `CCOC(=O)C(C)CC` (stereo not drawn) reads “inactive”.
The same measure, in the same setting: in the case of `COc1cnccn1` it was “inactive”; in that of `CCC(C)c1nccnc1OC` (stereo not drawn), “inactive”; in that of `CC(C)=CCCC(C)=CCOC(=O)C(C)C`, “inactive”.
Turning to `CC(C)CS`, the “odorant receptor agonist call” value is “inactive”.
The same measure, in the same setting: the result for `O=C(O)CCCCCBr` reads “inactive”; that for `COc1nccnc1C(C)C`, “inactive”.
Same read-out and setting: in the case of `c1ccc2ncccc2c1` it was “inactive”; in that of `CNc1ccccc1C(=O)OC`, “inactive”.

In the next assay the target is T6, UniProt Q7TQU8.
T6 sequence (whole entry): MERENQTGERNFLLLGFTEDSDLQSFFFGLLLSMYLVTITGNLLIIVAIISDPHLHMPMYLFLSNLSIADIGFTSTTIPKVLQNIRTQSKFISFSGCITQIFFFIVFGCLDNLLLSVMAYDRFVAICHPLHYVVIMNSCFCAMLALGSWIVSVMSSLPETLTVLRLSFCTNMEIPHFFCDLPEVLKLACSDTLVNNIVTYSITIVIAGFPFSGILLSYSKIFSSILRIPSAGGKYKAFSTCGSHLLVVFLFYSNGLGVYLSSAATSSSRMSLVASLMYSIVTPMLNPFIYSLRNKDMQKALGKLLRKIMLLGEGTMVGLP
To be noted: stereoisomer not certain. In outline:
as §1
For `CCC=CCCC=CC=O`, the “odorant receptor agonist call” value is “inactive”.
The same measure, in the same setting: in the case of `CCc1nccnc1CC` it was “inactive”.
On the same count and under the same terms, in the case of `CCc1ncc(C)nc1CC` it was “inactive”; in that of `CCOC(=O)C(C)CC` (stereo not drawn), “inactive”.
As to `COc1cnccn1`, the “odorant receptor agonist call” value was “inactive”.
Same read-out and setting: the result for `CCC(C)c1nccnc1OC` (stereo not drawn) reads “inactive”; that for `CC(C)=CCCC(C)=CCOC(=O)C(C)C`, “inactive”.
Turning to `CC(C)CS`, the “odorant receptor agonist call” value is “inactive”.
Same read-out and setting: the result for `O=C(O)CCCCCBr` reads “inactive”.
On to `COc1nccnc1C(C)C`, for which the “odorant receptor agonist call” value was “inactive”.
The same measure, in the same setting: in the case of `c1ccc2ncccc2c1` it was “inactive”; in that of `CNc1ccccc1C(=O)OC`, “inactive”.

For the origin of these results see the M2OR odorant receptor database.
